The subject of one series is P388 leukemia (mouse). The series can be described thus: Net log value for P388 leukemia cell kill in mice was determined.
The test system of series [1] is L1210. The series can be described thus: In vitro for its inhibitory activity against murine L1210 leukemia; Inactive. It is filed as functional, cell-based, Mus musculus.
Series [2] deals with P388. The series can be described thus: In vivo for the optimal dose for activity against P388 leukemia per injection. It is filed as functional, Mus musculus. An outline of the steps: (§1)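 P388 leukemia in mice, drug given ip on days 1-5 (Q01D×5, IP/IP, NCI testing protocol). Optimum response taken over doses, expressed as mg/kg per injection. Read-outs are %T/C survival and net log cell kill (Schabel method). Cured mice are included in the %T/C and net kill calculations.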

In series [3] the test system is P388. The series is described as follows: Percentage T/C survival (treated vs control) against P388 leukemia (day 30 surv). The format is functional, Mus musculus. In outline:
as §1

For series [4], the species on record is Mus musculus. The series is described as follows: % T/C survival against murine B-16 melanoma (day 60 surv). The format is functional. An outline of the steps: (§2)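 Murine B-16 melanoma in vivo. Optimal dose given as mg/kg per injection. Response is % T/C survival, with day-60 survivors reported as number per group (of 10 or 6).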
Series [5] deals with L1210. The series is described as follows: In vitro for its inhibitory activity against murine L1210 leukemia. The format is functional, cell-based. Conditions: Mus musculus; call rule not given here.
In series [6] the test system is Mus musculus. The series is described as follows: The compound was evaluated in vivo for the optimal dose for activity against murine B-16 melanoma. It is filed as functional. In outline: as §2
The subject of series [7] is Mus musculus. The series can be described thus: The compound was evaluated in vivo for the optimal dose for activity against of B-16 leukemia per injection. Conditions: in the assay text read “B-16 melanoma” for “B-16 leukemia”. It is filed as functional. An outline of the steps: as §2

As for `CCN(CC)CCn1nc2c3c(c(N)ccc31)Sc1c(OC)cccc1-2.Cl`, in the series on P388 leukemia (mouse), the “Net log cell kill” value was -1.5. In the series on L1210 [1], the IC50 result is “Not Active”. Moreover, the Dose in the series with P388 [2] is 25 mg/kg. In the series on P388 [3], the T/C was determined as 109%.

Turning to `CCN(CC)CCn1nc2c3c(c(NCCNCCO)ccc31)Sc1ccccc1-2.Cl.O`, the T/C in the series filed under Mus musculus [4] was found to be 273%; in the series on P388 [3], 280%. In addition, in the series with L1210 [5], it took 0.028 µM to reach half-maximal inhibition (IC50). The “Net log cell kill” value in the series with P388 leukemia (mouse) is given as more than 6.8. For the same compound, the Dose with Mus musculus [6] was 12 mg/kg; with P388 [2], 12.5 mg/kg.

In the case of `CCN(CC)CCn1nc2c3c(c(N)ccc31)Sc1cc(OC)ccc1-2.Cl.O`, the IC50 result in the series with L1210 [1] was “Not Active”.

`CCN(CC)CCn1nc2c3c(c(NCCNCCO)ccc31)Sc1ccc(O)cc1-2.Cl.O`: the T/C in the series listed under Mus musculus [4] was 183%; in the series on P388 [3], 200%. In the series with L1210 [5], inhibition was half-maximal at 0.0048 µM (IC50). The “Net log cell kill” value in the series with P388 leukemia (mouse) is 4.5. Moreover, the Dose in the series on Mus musculus [6] and with P388 [2] was 1.5 mg/kg in each case.

As for `CCN(CC)CCn1nc2c3c(c(NCCN)ccc31)S(=O)(=O)c1ccccc1-2.Cl.O`, the IC50 with L1210 [5] was found to be 1.2 µM. For the same compound, the “Net log cell kill” value in the series on P388 leukemia (mouse) is on record as 1.8. Also, in the series on P388 [2], the Dose came to 100 mg/kg. Moreover, the T/C in the series with P388 [3] worked out at 159%.

On to `CCN(CC)CCn1nc2c3c(c(NCCN4CCOC4=O)ccc31)Sc1ccc(OC)cc1-2.Cl.O`, for which the “Net log cell kill” value in the series on P388 leukemia (mouse) amounted to 6. Also, the half-inhibitory concentration (IC50) result with L1210 [1] is “Not Active”. Also, in the series on P388 [2], the Dose was 100 mg/kg. Besides, in the series with P388 [3], the T/C is listed as 220%.

Consider `Cl.Nc1ccc2c3c(nn2CCNCCO)-c2ccccc2Sc13.O`, for which the T/C in the series filed under Mus musculus [4] was determined as 259%; in the series on P388 [3], 188%. Besides, the “Net log cell kill” value in the series on P388 leukemia (mouse) was found to be 4.3. For the same compound, the Dose in the series with Mus musculus [6] and with P388 [2] was 25 mg/kg in each case.

As to `CCN(CC)CCn1nc2c3c(c(N)ccc31)Sc1ccc(O)cc1-2.Cl.O`, the T/C in the series filed under Mus musculus [4] came to 264%. This compound gave an IC50 in the series on L1210 [5] of 0.011 µM. The “Net log cell kill” value in the series on P388 leukemia (mouse) is reported as more than 6.7. Also, the results for the Dose in the series on Mus musculus [6] and with P388 [2] were 1.8 mg/kg and 6.3 mg/kg, respectively.

On to `Cl.O.O=S1(=O)c2ccccc2-c2nn(CCNCCO)c3ccc(NCCNCCO)c1c23`, for which the “Net log cell kill” value in the series on P388 leukemia (mouse) is reported as 2.5. The IC50 entry with L1210 [1] was “Not Active”. The compound further displayed a Dose in the series with P388 [2] of 200 mg/kg. Also, the T/C in the series on P388 [3] amounted to 168%.

As for `CCN(CC)CCn1nc2c3c(c(NCCN)ccc31)Sc1cc(O)ccc1-2.Cl.O`, the T/C in the series filed under Mus musculus [4] worked out at 281%; in the series on P388 [3], 280%. The compound further had an IC50 in the series with L1210 [5] of 0.071 µM. In addition, the values for the Dose with Mus musculus [6] and with P388 [2] were 7.5 mg/kg and 6.3 mg/kg, respectively.

As for `CCN(CC)CCn1nc2c3c(c(NCCN)ccc31)Sc1c(O)cccc1-2.Cl.O`, in the series with P388 leukemia (mouse), the “Net log cell kill” value was -0.9. Besides, the IC50 result in the series with L1210 [1] is listed as “Not Active”. The same compound registered a Dose in the series with P388 [2] of 6.3 mg/kg. Besides, the T/C with P388 [3] is given as 122%.

On to `CC(=O)OCCN(CCn1nc2c3c(c(N)ccc31)Sc1ccccc1-2)C(C)=O.Cl`, for which the “Net log cell kill” value in the series on P388 leukemia (mouse) is recorded as -1.3. The IC50 entry in the series with L1210 [1] was “Not Active”. In addition, the Dose with P388 [2] amounted to 400 mg/kg. The compound further had a T/C with P388 [3] of 117%.

Turning to `CC(=O)NCCn1nc2c3c(c(N)ccc31)Sc1ccccc1-2.Cl`, in the series on P388 leukemia (mouse), the “Net log cell kill” value is -1.7. The IC50 entry with L1210 [1] is “Not Active”. The same compound yielded a Dose with P388 [2] of 100 mg/kg. Further, the T/C in the series with P388 [3] amounted to 100%.

Regarding `CCN(CC)CCn1nc2c3c(c(NCCCN)ccc31)Sc1ccccc1-2.Cl.O`, in the series on L1210 [5], the IC50 was found to be 0.26 µM. Further, in the series with P388 leukemia (mouse), the “Net log cell kill” value is on record as more than 6.6. The compound also gave a Dose with P388 [2] of 50 mg/kg. Further, the T/C in the series on P388 [3] was found to be 262%.

Consider `CCN(CC)CCn1nc2c3c(c(NCCN)ccc31)Sc1cc(OC)ccc1-2.Cl.O`, for which, in the series with P388 leukemia (mouse), the “Net log cell kill” value is reported as -0.4. The IC50 entry in the series on L1210 [1] is reported as “Not Active”. This compound registered a Dose in the series on P388 [2] of 25 mg/kg. The same compound came in with a T/C in the series with P388 [3] of 133%.

As to `Br.CCN(CC)CCn1nc2c3c(c(NCCNCCO)ccc31)Sc1c(O)ccc(O)c1-2`, the “Net log cell kill” value in the series on P388 leukemia (mouse) was 0.1. Moreover, the IC50 result in the series with L1210 [1] is on record as “Not Active”. For the same compound, the Dose in the series with P388 [2] turned out to be 50 mg/kg.

In the series on L1210 [5], `Br.CCN(CC)CCn1nc2c3c(c(NCCN)ccc31)Sc1cccc(O)c1-2` gave an IC50 of 0.048 µM. For the same compound, the “Net log cell kill” value with P388 leukemia (mouse) is given as 2.8. The Dose in the series on P388 [2] is 12.5 mg/kg. The T/C with P388 [3] is 177%.

For the compound `Br.Nc1ccc2c3c(nn2CCNCCO)-c2cc(O)ccc2Sc13`, in the series with L1210 [5], it took 0.023 µM to reach half-maximal inhibition (IC50). In addition, in the series with P388 leukemia (mouse), the “Net log cell kill” value is given as 4.2. Besides, the Dose with P388 [2] stood at 3.1 mg/kg. Further, the T/C in the series with P388 [3] is 192%.

For the compound `Br.CCN(CC)CCn1nc2c3c(c(NCCN)ccc31)Sc1ccccc1-2`, the Dose turned out to be 6.3 mg/kg in the series on Mus musculus [7] and 12.5 mg/kg with P388 [2]. Besides, the T/C in the series listed under Mus musculus [4] was determined as 159%. Besides, in the series on L1210 [5], the midpoint of inhibition, the IC50, lay at 0.03 µM. The “Net log cell kill” value with P388 leukemia (mouse) is on record as more than 6.6.

Turning to `CCN(CC)CCn1nc2c3c(c(N)ccc31)Sc1ccccc1-2`, in the series filed under Mus musculus [4], the T/C is on record as 112%. This compound also returned an IC50 in the series with L1210 [5] of 0.1 µM. Besides, the “Net log cell kill” value in the series on P388 leukemia (mouse) came out at 2.2. Besides, the results for the Dose with Mus musculus [6] and in the series on P388 [2] were 12 mg/kg and 25 mg/kg, respectively.

On to `CCN(CC)CCn1nc2c3c(c(NCCN4C(=O)c5ccccc5C4=O)ccc31)Sc1c(OC)cccc1-2`, for which, in the series on P388 leukemia (mouse), the “Net log cell kill” value is listed as -1.5. Also, the IC50 entry in the series on L1210 [1] was “Not Active”. In addition, the Dose with P388 [2] was found to be 12.5 mg/kg. The same compound displayed a T/C in the series with P388 [3] of 107%.

For `CCN(CC)CCn1nc2c3c(c(NC(=O)CNC(=O)OC(C)(C)C)ccc31)Sc1cc(OC)ccc1-2`, the IC50 result in the series with L1210 [1] is recorded as “Not Active”.

Consider `CCN(CC)CCn1nc2c3c(c(NCCNC(=O)OC(C)(C)C)ccc31)Sc1cccc(OC)c1-2`, for which the IC50 result in the series with L1210 [1] is “Not Active”.

As to `CCN(CC)CCn1nc2c3c(c(Cl)ccc31)[S+]([O-])c1ccccc1-2` (stereo unspecified), in the series on L1210 [1], the IC50 entry is “Not Active”.

Consider `CC(=O)NCCn1nc2c3c(c(NCCN4CCOC4=O)ccc31)Sc1ccccc1-2`, for which the “Net log cell kill” value in the series with P388 leukemia (mouse) was -1.6. The IC50 entry with L1210 [1] was “Not Active”. Also, the Dose in the series on P388 [2] was 12.5 mg/kg. Also, in the series on P388 [3], the T/C is given as 100%.

In the case of `CCN(CC)CCn1nc2c3c(c(NCCNC(=O)OC(C)(C)C)ccc31)Sc1cc(OC)ccc1-2`, the IC50 result in the series with L1210 [1] is reported as “Not Active”. The compound also had a Dose in the series on P388 [2] of 6.3 mg/kg. This compound returned a T/C with P388 [3] of 93%.

For `CCN(CC)CCNc1ccc2c3c(nn2CCN(CC)CC)-c2ccccc2S(=O)(=O)c13`, in the series on P388 leukemia (mouse), the “Net log cell kill” value is reported as -1.6. For the same compound, in the series on L1210 [1], the IC50 result is “Not Active”. The Dose in the series with P388 [2] turned out to be 12.5 mg/kg. This compound also had a T/C with P388 [3] of 101%.

For the compound `COc1cccc2c1C(=O)c1c(O)c3c(c(O)c1C2=O)C[C@@](O)(C(=O)CO)C[C@@H]3O[C@H]1C[C@H](N)[C@H](O)[C@H](C)O1` [DOXORUBICIN], the values for the T/C in the series listed under Mus musculus [4] and in the series on P388 [3] were 434% and 232%, respectively. Moreover, the Dose was found to be 1 mg/kg in the series with Mus musculus [6] and 2 mg/kg in the series on P388 [2].

Take `O=C1c2c(O)ccc(O)c2C(=O)c2c(NCCNCCO)ccc(NCCNCCO)c21` [MITOXANTRONE]: the T/C in the series listed under Mus musculus [4] is recorded as 265%; in the series with P388 [3], 291%. The Dose in the series with Mus musculus [6] was 0.6 mg/kg; with P388 [2], 1.25 mg/kg.

For the origin of these results see ChEMBL document CHEMBL1124226, “Benzothiopyranoindazoles, a new class of chromophore modified anthracenedione anticancer agents. Synthesis and activity against murine leukemias” (J Med Chem, 1988).
